Results on 1 molecule are retold here after publication PMC12782866 (Biomolecules & Therapeutics, 2025).

Data set [1] can be described thus: Comparative 14-day repeated-dose toxicity study with BAY964. The data set is classed as in vivo, male ICR mice. As to conditions: for exposure multiple: reference not defined. The essentials:
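Male ICR mice were dosed orally once daily for 14 days under GLP. Prodrug arm: 30, 100 or 300 mg/kg in 0.1% kolliphor EL (vehicle n=6; dose groups 6 main + 3 TK). Comparator arm: 30-1000 mg/kg, with 30 mg/kg given only as single-dose TK. Endpoints were clinical signs, body weight, food/water intake, haematology, serum chemistry, organ weights and H&E histopathology. TK was sampled on days 1 and 14.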

The target in data set [2] is hERG channel (Homo sapiens, UniProt Q12809). Briefly: hERG channel inhibition, in vitro. The data set is classed as biochemical. As to conditions: read-out: hERG IC50.

Entries after “also recorded” stand apart in the source; their conditions may differ.

Sequence of hERG channel (Q12809 whole entry): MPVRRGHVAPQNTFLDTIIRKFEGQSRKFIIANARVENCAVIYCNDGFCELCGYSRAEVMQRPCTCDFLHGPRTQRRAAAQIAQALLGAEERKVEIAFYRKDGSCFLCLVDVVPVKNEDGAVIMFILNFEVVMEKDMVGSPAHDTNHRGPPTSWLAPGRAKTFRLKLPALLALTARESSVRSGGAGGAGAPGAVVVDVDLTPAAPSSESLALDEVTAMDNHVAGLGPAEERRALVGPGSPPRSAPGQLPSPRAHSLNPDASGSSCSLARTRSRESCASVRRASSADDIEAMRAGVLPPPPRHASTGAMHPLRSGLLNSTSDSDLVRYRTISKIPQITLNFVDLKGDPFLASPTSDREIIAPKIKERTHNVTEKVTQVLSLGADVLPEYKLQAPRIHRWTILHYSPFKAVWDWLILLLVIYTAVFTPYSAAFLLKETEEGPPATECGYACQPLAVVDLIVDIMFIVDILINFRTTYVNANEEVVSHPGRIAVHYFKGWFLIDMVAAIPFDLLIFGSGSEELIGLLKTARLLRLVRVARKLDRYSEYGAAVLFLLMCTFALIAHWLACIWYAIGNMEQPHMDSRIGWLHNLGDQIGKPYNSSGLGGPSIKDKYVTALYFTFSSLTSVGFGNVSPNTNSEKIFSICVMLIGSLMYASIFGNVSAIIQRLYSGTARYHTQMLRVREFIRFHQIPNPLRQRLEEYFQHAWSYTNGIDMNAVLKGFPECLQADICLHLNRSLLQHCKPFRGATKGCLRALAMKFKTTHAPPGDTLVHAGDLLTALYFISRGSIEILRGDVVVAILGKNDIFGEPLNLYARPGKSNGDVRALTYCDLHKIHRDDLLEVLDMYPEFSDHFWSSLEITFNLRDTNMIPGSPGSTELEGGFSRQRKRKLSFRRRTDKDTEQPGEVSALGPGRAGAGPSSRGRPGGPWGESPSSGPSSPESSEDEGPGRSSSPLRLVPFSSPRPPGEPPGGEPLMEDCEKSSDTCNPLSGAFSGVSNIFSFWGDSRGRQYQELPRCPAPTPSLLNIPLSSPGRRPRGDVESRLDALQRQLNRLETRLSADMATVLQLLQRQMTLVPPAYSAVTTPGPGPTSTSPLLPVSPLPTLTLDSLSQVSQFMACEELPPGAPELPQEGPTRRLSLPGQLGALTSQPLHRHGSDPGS

Regarding `C[C@@H](CO)NC(=O)c1cc(-c2ccc(Cl)cc2)nn(-c2cnn(C)c2)c1=O` [BAY964], the toxicological findings entry in data set [1] (100 mg/kg, 14 days) was “MCHC ↓, TG ↓, liver, spleen”; in data set [1] (300 mg/kg, 14 days), “liver, spleen; hematological changes”; in data set [1] (1000 mg/kg, 14 days) it was “gastrointestinal, liver, spleen, kidney lesions”. Moreover, the exposure multiple in data set [1] (100 mg/kg) is 1.9 ×; in data set [1] (300 mg/kg), 3.6 ×; in data set [1] (1000 mg/kg), 7.0 ×. The Target organ result in data set [1] (100-1000 mg/kg, 14 days) is “liver, spleen, gastrointestinal tract, and kidney; also recorded: Liver, spleen, GI tract, kidney”. Further, the IC50 in data set [2] was greater than 10 µM.
